From PubChem BioAssay
Most compounds without a hit are left out; they make up all but 2.9% or so of the library.
CaV13 ICDI inh: Primary screen for inhibitors of IQ motif and Ca2+-dependent inactivation inhibitor domain binding in CACNA1D, Förster resonance energy transfer in living cells, … | AID 743397 | HEK cells, CFP/YFP FRET ICDI-IQ, plate reader, 10 min; percent FRET-ratio fall versus neutral wells | inhibition, % at 12.3 µM | hit rate 0.098% among 340,000;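 active means mean replicate inhibition of at least 30% and at least 1% of replicates passing that level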
CendR NRP1 mod: modulators of CendR peptide binding to human neuropilin-1 | O14786 | FAM-RPARPAR peptide binding to NRP-1, fluorescence polarization | inhibition, % at 25 µM | hit rate 0.85% among 360,000 | AID 602438;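 active means inhibition or corrected inhibition above about 18%, plus a signal ratio from 0.5 to 1.5, limit read from the data, passing the limit was not always enough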
FAS TE block: inhibitors of human fatty acid synthase thioesterase domain. hit rate 0.67% among 360,000. P49327. recombinant FAS-TE, OMFH fluorogenic substrate, fluorescence endpoint. inhibition, % at 15 µM. AID 602261;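 active means compounds whose normalised, plate-corrected inhibition of enzyme fluorescence in the single-dose primary screen is 50% or more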
Target sequence (P49327 whole entry, looked up, the tested form may be a part): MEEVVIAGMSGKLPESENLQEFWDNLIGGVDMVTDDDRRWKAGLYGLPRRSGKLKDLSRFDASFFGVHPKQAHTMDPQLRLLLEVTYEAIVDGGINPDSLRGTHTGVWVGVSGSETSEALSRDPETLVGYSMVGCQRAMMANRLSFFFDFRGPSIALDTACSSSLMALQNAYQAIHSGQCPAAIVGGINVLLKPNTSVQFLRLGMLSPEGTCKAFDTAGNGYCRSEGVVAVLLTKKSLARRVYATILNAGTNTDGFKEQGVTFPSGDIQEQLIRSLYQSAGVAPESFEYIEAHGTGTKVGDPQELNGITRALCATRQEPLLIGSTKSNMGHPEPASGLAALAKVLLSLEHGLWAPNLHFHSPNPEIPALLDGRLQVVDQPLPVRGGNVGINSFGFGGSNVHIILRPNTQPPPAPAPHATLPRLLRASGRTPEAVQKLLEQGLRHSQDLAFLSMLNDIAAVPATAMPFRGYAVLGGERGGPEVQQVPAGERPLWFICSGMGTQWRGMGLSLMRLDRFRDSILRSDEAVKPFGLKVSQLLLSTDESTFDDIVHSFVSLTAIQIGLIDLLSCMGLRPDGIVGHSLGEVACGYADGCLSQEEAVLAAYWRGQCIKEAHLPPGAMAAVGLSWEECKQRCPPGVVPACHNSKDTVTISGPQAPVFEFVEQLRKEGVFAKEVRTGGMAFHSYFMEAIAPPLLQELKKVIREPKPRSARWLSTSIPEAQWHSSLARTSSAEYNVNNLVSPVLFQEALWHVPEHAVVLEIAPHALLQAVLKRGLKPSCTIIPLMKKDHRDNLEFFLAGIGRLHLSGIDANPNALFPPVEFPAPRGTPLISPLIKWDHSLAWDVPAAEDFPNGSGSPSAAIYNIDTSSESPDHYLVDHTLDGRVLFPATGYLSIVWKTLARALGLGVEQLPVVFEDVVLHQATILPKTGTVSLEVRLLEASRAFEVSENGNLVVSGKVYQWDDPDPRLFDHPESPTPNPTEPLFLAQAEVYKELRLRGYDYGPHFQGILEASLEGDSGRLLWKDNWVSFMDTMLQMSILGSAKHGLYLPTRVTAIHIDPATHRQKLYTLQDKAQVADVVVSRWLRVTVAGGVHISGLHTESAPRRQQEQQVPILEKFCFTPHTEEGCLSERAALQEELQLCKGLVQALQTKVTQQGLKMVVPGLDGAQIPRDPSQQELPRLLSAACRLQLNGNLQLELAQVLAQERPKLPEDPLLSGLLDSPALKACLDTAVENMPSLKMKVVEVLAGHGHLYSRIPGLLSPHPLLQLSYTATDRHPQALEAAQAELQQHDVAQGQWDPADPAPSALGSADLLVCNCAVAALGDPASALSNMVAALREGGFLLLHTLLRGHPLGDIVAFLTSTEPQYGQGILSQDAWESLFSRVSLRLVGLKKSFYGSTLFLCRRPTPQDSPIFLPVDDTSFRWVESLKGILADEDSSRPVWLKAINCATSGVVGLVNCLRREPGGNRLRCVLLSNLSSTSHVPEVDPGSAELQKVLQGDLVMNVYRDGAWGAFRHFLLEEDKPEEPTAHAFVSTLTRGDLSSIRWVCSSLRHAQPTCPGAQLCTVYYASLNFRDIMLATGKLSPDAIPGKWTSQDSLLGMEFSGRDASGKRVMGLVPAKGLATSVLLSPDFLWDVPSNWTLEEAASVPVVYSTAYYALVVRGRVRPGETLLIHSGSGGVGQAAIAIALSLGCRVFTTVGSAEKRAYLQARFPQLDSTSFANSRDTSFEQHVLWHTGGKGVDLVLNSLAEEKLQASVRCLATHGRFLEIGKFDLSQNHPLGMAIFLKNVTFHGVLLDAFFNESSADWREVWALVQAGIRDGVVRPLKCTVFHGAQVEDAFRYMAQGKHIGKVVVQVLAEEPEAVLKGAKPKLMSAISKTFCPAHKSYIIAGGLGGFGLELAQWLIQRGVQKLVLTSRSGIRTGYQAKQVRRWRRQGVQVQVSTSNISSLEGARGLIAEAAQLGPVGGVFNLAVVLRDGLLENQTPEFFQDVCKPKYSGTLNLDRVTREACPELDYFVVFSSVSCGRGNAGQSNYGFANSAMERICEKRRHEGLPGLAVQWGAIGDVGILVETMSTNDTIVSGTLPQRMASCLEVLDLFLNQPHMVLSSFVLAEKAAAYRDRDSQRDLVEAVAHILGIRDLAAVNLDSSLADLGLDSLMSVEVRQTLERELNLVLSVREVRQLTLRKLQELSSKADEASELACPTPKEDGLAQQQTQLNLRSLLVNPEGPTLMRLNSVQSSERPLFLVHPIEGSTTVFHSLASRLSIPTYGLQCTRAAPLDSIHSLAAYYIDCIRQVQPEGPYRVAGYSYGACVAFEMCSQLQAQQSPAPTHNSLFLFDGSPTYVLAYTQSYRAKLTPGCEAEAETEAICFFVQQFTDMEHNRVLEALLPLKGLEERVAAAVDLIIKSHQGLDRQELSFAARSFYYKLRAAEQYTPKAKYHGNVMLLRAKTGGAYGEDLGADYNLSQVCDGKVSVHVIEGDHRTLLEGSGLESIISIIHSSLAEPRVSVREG
ADAM17 inh: inhibitors of human ADAM17 | P78536 | recombinant ADAM17, EDANS/DABCYL FRET peptide cleavage | inhibition, % at 6.95 µM | hit rate 0.83% among 370,000 | AID 720648;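 active means inhibition above the mean of compounds lying between control limits plus 3 SD, set per campaign, cut at about 8.5% in these data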
Arr AP2 block: inhibitors of human beta-arrestin and AP2 interaction. AID 504490. hit rate 0.31% among 340,000. inhibition, % at 10 µM. FITC-arrestin peptide / GST-AP2 beads, flow cytometry; AP2 beta2 appendage carries R879A mutation;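 active means inhibition above a set limit, near 3 SD of compounds lacking own fluorescence, cut at about 54% in these data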
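system = GST-tagged AP2 beta2-adaptin appendage (R879A) on 4 µm glutathione beads | reagent = FITC-labelled arrestin peptide probe, 50 nM final | schedule = compound with beads 12 min RT, then probe 1 h RT | signal = HyperCyt-sampled flow cytometry, FL1 channel, ex 488/em 535 nm | read-out = percent response from loss of bead-bound FITC fluorescence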
ADAM10 inh: inhibits human ADAM10. recombinant ADAM10, EDANS/DABCYL FRET peptide cleavage, 3 h. inhibition, % at 7 µM. hit rate 0.62% among 370,000. AID 720582;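 active means inhibition above a per-campaign cutoff equal to the mean of compounds falling between control-based bounds plus 3 SD, cut at about 20% in these data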
ADAM10 confirm: confirmation of inhibitors of human ADAM10; hit rate 1% among 2,100; AID 743208; shares compounds with ADAM10 inh; ADAM10 QFRET peptide cleavage, EDANS fluorescence; inhibition, % at 6.95 µM;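 active means inhibition above about 20% chosen separately for each screening run, limit read from the data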
ADAM17 counter: inhibits human ADAM17 in ADAM10 exosite counter-screen; shares compounds with ADAM10 inh; ADAM17 QFRET peptide cleavage, EDANS fluorescence; inhibition, % at 6.95 µM; hit rate 0.5% among 2,100;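 active means mean triplicate inhibition above the solvent-only control wells' mean plus 3 SD, cut at about 12% in these data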
ADAM10 counter: ADAM10 inhibition, counter-screen for ADAM17 exosite hits | hit rate 47% among 2,900 | AID 743256 | inhibition, % at 6.95 µM | shares compounds with ADAM17 inh | recombinant ADAM10, EDANS/DABCYL FRET peptide cleavage, 3 h;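 active means mean inhibition over the triplicate runs exceeds the activity threshold set in the earlier primary screen, cut at about 20% in these data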
ADAM17 confirm: human ADAM17 inhibition, confirmation. shares compounds with ADAM17 inh. recombinant ADAM17, EDANS/DABCYL QFRET peptide cleavage. inhibition, % at 6.95 µM. hit rate 65% among 2,900;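 active means mean inhibition across replicates above the hit cutoff set in the primary screen, cut at about 8.5% in these data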
Large screens that a line does not name were inactive (follow-up assays come after a bar, where shown).

CC1CCN(C(=O)c2ccc(S(=O)(=O)N3CCOCC3)cc2)CC1	none
O=C(c1cc(COc2cccc(C(F)(F)F)c2)on1)N1CCC(c2ccccc2)CC1	ADAM17 inh 12.1, ADAM10 inh 26.4 | ADAM10 confirm inactive | ADAM17 counter inactive | ADAM10 counter 34.7 | ADAM17 confirm 20.4
CCOC1=C2CN(S(=O)(=O)c3ccc(C)cc3)C(c3ccccc3)CC2N(S(=O)(=O)c2ccc(C)cc2)C(c2ccc(Br)cc2)C1 (centres undefined)	none (no result: FAS TE block, Arr AP2 block)
Cc1ccc(Cc2c(-c3ccc(F)cc3)nc3c(C)cc(Br)cn23)cc1	none (no result: CaV13 ICDI inh, ADAM17 inh, Arr AP2 block, ADAM10 inh)
CCc1ccccc1NCC(=O)Nc1ccc(Cl)c(C(F)(F)F)c1	ADAM17 inh 17.4, ADAM10 inh 34.9 | ADAM10 confirm inactive | ADAM17 counter inactive | ADAM10 counter 40.4 | ADAM17 confirm 19.3
N/C(=N\S(=O)(=O)c1cc(C(F)(F)F)cc(C(F)(F)F)c1)c1ccc(Cl)cc1	ADAM17 inh 9.7, ADAM10 inh 22.6 | ADAM10 confirm inactive | ADAM17 counter inactive | ADAM10 counter 44.8 | ADAM17 confirm 18.8
C#CCOCCOCCOCCNc1nc(N2CCN(C(=O)Cn3cc(CCCCN)nn3)CC2)nc(N2CCN(C(=O)Cn3cc(CCCCN)nn3)CC2)n1	none
C=CC[C@@H](CC(=O)N(CCO)Cc1ccccc1)C(=O)N[C@H](COC(=O)[C@@H](CC=C)Cc1ccc(F)cc1)Cc1c[nH]c2ccccc12	ADAM17 inh 14, ADAM10 inh 39 | ADAM10 confirm inactive | ADAM17 counter inactive | ADAM10 counter 46 | ADAM17 confirm 25
CC(=O)N1CCC(C(=O)N2c3ccccc3N=C(c3ccc(C(F)(F)F)cc3)C2C(=O)NC(C)(C)C)CC1 (centres undefined)	none (no result: FAS TE block, Arr AP2 block)
O=C(c1cc(Cl)cc(Cl)c1)N1CC[C@H]2[C@H](CCCN2Cc2ccccc2)C1	none (no result: CaV13 ICDI inh, CendR NRP1 mod, FAS TE block, Arr AP2 block)
CCCCN(CCCC)CCNC(=O)c1cn(C)c2ccc(S(=O)(=O)N3CCCC3)cc2c1=O	ADAM17 inh 9.4 | ADAM10 counter inactive | ADAM17 confirm inactive
COc1cccc(C(O)c2nc(-c3ccc(F)cc3OC)cs2)c1 (centres undefined)	ADAM17 inh 11, ADAM10 inh 30 (no result: Arr AP2 block) | ADAM10 confirm inactive | ADAM17 counter inactive | ADAM10 counter inactive | ADAM17 confirm 8.8
C[C@@H]1CN([C@@H](C)CO)C(=O)CCCn2nncc2CO[C@H]1CN(C)Cc1ccc(O)cc1	none (no result: CendR NRP1 mod, FAS TE block, Arr AP2 block)
O=C(COCc1ccccc1)N1CC[C@H]2[C@H](CCCN2Cc2cc(F)cc(F)c2)C1	none (no result: CaV13 ICDI inh, CendR NRP1 mod, FAS TE block, Arr AP2 block)
COc1ccc(C(CC(=O)c2ccccc2)CC(=O)c2ccccc2)cc1	ADAM17 inh 10.7, ADAM10 inh 20.4 | ADAM10 confirm inactive | ADAM17 counter inactive | ADAM10 counter inactive | ADAM17 confirm inactive
CCOC(=O)c1ccc(NC(=O)CN(Cc2ccc(Cl)cc2)S(C)(=O)=O)cc1	ADAM17 inh 11, ADAM10 inh 26 | ADAM10 confirm inactive | ADAM17 counter inactive | ADAM10 counter 25 | ADAM17 confirm 15
C=CCC[C@H](Cc1ccc(F)cc1)C(=O)OC[C@@H](Cc1c[nH]c2ccccc12)NC(=O)[C@@H](CC=C)CC(=O)N[C@@H](CO)Cc1ccccc1	ADAM17 inh 11, ADAM10 inh 22 | ADAM10 confirm inactive | ADAM17 counter inactive | ADAM10 counter inactive | ADAM17 confirm inactive
Cn1c(=O)c2cc(NC(=O)NCc3ccccc3)ccc2n1C/C=C/c1ccccc1	none (no result: Arr AP2 block)
Cc1ccc([N+](=O)[O-])cc1-c1[nH]c(-c2ccc(O)c(O)c2)nc1-c1ccccc1	ADAM17 inh 8.8, ADAM10 inh 21.3 | ADAM10 confirm inactive | ADAM17 counter inactive | ADAM10 counter 27.6 | ADAM17 confirm 13.2
CC(C)COC(=O)N1CCCCC1c1cc(C(=O)Nc2ccc3c(c2)OCO3)no1 (centres undefined)	none (no result: Arr AP2 block)
CCOc1ccc(-c2[nH]ncc2Oc2cccc(OC)c2)c(O)c1	ADAM17 inh 10.6, ADAM10 inh 23.6 | ADAM10 confirm inactive | ADAM17 counter inactive | ADAM10 counter 34.7 | ADAM17 confirm 20.4
CCCCCCNC(=O)O[C@H]1Cn2c(=O)n(CCCCCC)c(=O)n2[C@@H]2CN(S(=O)(=O)c3ccc(C)cc3)C[C@]12O	ADAM17 inh 11.2, ADAM10 inh 20.4 (no result: Arr AP2 block) | ADAM10 confirm inactive | ADAM17 counter inactive | ADAM10 counter 39.9 | ADAM17 confirm 21.6
COc1cc2c(cc1NC(=O)CSCC(=O)O)oc1ccccc12	none (no result: CaV13 ICDI inh)
CN(C(=O)c1cccc(NC(=O)Cc2ccc(NC(=O)C3CCN(C(=O)C4CCC4)CC3)cc2)c1)C1CC1	none
CC(C)COC(=O)N1CCCCC1c1cc(C(=O)Nc2ccccc2)no1 (centres undefined)	none (no result: Arr AP2 block)
c1cc2ccn(CC3CC3)c2cc1-c1ccc2ccn(CC3CC3)c2c1	none (no result: CaV13 ICDI inh, CendR NRP1 mod, FAS TE block, Arr AP2 block)
Cn1cccc1C(=O)Nc1ccc(Cl)c(S(=O)(=O)N2CCCCC2)c1	ADAM17 inh 16.9, ADAM10 inh 39.9 | ADAM10 confirm inactive | ADAM17 counter inactive | ADAM10 counter inactive | ADAM17 confirm inactive
COc1cc(C(=O)N2CCN(c3ccccc3)CC2)c2ccccc2n1	none
O=C(Nc1ccc(Nc2ccccc2)cc1)C(Cl)(Cl)Cl	ADAM17 inh 9.8, ADAM10 inh 25.6 | ADAM10 confirm inactive | ADAM17 counter inactive | ADAM10 counter inactive | ADAM17 confirm inactive
COCCN(C)Cc1cn(-c2ccc(F)cc2F)nc1-c1ccccc1C	none
C=CCC[C@H](Cc1ccc(F)cc1)C(=O)OC[C@H](Cc1c[nH]c2ccccc12)NC(=O)[C@H](CC=C)CC(=O)N(CCO)Cc1ccccc1	ADAM17 inh 12, ADAM10 inh 24 | ADAM10 confirm inactive | ADAM17 counter inactive | ADAM10 counter 36 | ADAM17 confirm 18
COc1cc(C(O)c2nc(-c3cccc(C(C)C)c3)cs2)ccc1F (centres undefined)	ADAM17 inh 11, ADAM10 inh 20 (no result: Arr AP2 block) | ADAM10 confirm inactive | ADAM17 counter inactive | ADAM10 counter 24 | ADAM17 confirm 13
COc1cccc(NC(=O)Nc2c(-c3ccc(C)cc3)nc3ncccn23)c1	none (no result: CaV13 ICDI inh, CendR NRP1 mod, FAS TE block, Arr AP2 block)
CC(C)n1c(CNC(=O)c2ccccc2F)nnc1SCC(=O)NC1CCCCC1	none
